According to ChEMBL document CHEMBL4513216, “Probing the Open Global Health Chemical Diversity Library for Multistage-Active Starting Points for Next-Generation Antimalarials” (ACS Infect Dis, 2020):

Assay: Toxicity liver stage against HepG2, at 10uM
Type: cell-based
Design: test concentration 10 uM, cell line HepG2-A16-CD81EGFP
Conditions: human, HepG2-A16-CD81EGFP cells; read-out: INHIBITION
Method in brief: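 Uninfected HepG2-A16-CD81EGFP cells, 3 × 10^3 per well, 1536-well, plated on prespotted compound at 10 μM final, parasite-free screening media added to match infected plates; puromycin 10 μM positive, DMSO 0.5% negative; run in parallel with 48 h PbLuc assay at 37 °C, 5% CO2; viability by CellTiter-Glo luminescence, normalized to controls.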

SMILES | cytotoxicity at 10 µM [%]
Cc1nc(N)sc1C(=O)N1CCCC(COc2ccc(F)cc2)C1 (stereo unspecified) | -143
CN(CCCc1ccccc1)C(=O)c1ccccc1NCC(=O)O | -6.96
CCS(=O)(=O)c1ncc(CN(C)CCc2ccccn2)n1CCOC | -3.98
Cc1cccc(-c2nc3cc(S(=O)(=O)N4CCCC4)ccc3n2C)n1 | 16.8
CNc1cc(-c2ccc(COCCN)cc2)c2cc[nH]c2n1 | 5.89
COCc1nc(CNc2cc(C)nc(-c3ccccc3)n2)no1 | 7.06
COCc1ncn(Cc2nc(-c3ccco3)oc2C)n1 | -8.53
COc1ccc(Cl)cc1CN(C)C(=O)CN1C(=O)CCC1C (stereo unspecified) | 0.277
CCC[C@@H]1CN(Cc2ccccc2SC)C[C@H]1NC(C)=O | -5.73
CC(C)(N)c1cn(C2CCN(C3CCSCC3)CC2)nn1 | -10.7
COCCOCC(=O)N1CCC2(CCCN(C3CCOCC3)C2=O)C1 (stereo unspecified) | -133
Cc1cnc(Cn2cc(-c3cccc(C(C)N(C)C)c3)nn2)cn1 (stereo unspecified) | -0.807
CN(C(=O)CCc1ccncc1)C1CCCN(CCc2ccccc2)C1 (stereo unspecified) | -13.5
CCc1ccc(-c2c(C)c(-c3cnn(C)c3)nc(N)c2C#N)o1 | -133
O=C(O)c1cc(-c2ccncc2)cc(S(=O)(=O)N2CCCCCC2)c1 | 2.05
CCNC(=O)[C@@H]1C[C@@H](NC(=O)c2cccn2C)CN1CCCSC | -122
CCOCCOc1ccccc1C(=O)N1CCCC(c2ncc[nH]2)C1 (stereo unspecified) | -14.2
Cc1cnn(CC2CN(Cc3cccnc3)CCO2)c1 (stereo unspecified) | -3.27
CC(C)CC(=O)NS(=O)(=O)c1ccc2c(c1)OCCCO2 | -9.02

SMILES | cytotoxicity at 10 µM [%]
CC(C)c1nc2c(n1C)CCN(Cc1nc(-c3cccnc3)no1)C2 | -1.43
COc1c(CNCCNC(=O)c2ccccc2F)c(C)nn1C | -0.644
CCCNC(=O)NC(=O)CNC(C)(C)c1ccc2c(c1)OCO2 | -12.7
CC1COCCN1Cc1nc(-c2ccsc2)no1 (stereo unspecified) | -17.8
Cc1nc(CN2CCCC(NCCCc3ccccc3)C2)no1 (stereo unspecified) | -3.9
Cc1cccc(NC2CCN(C(=O)Nc3cc(F)ccc3F)CC2)n1 | -10.7
Cc1noc2ncc(C(=O)N3CCCC3c3ccsc3)cc12 (stereo unspecified) | -10.4
CN(C)c1cc(CNC(=O)c2c(F)cccc2F)ccn1 | -18.1
CC(C)c1cnc(CN(C)C2CCN(CCCc3cnn(C)c3)C2)o1 (stereo unspecified) | -13.3
CCc1ncc2c(n1)CN(CC(=O)Nc1cc(C)on1)CC2 | 0.049
COc1cccc(CN2CCCC(c3cc(C(N)=O)[nH]n3)C2)c1 (stereo unspecified) | -1.67
Cn1nc2c(cc1=O)CN(Cc1nc(-c3ccco3)no1)CC2 | 1.22
O=C(NCCc1ccc(I)s1)N1CCC1 | -11.1
Cc1cnn(CC(C)NCc2nc(-c3ccsc3)oc2C)c1 (stereo unspecified) | -2.6
CN(C)CCN1CCN(C(=O)c2ccn(C)c(=O)c2)CC1 | -4.14
Cc1ccc(NC2CCN(C(=O)COC3CCCCC3)CC2)nn1 | 5.94
Cc1ccc(S(=O)(=O)NC(=O)CCC2CCCO2)cc1 (stereo unspecified) | -15.7
Cc1nc(C2CCCN2C(=O)CCCn2cncn2)no1 (stereo unspecified) | 6.62
CN(C(=O)c1ccc(-n2ncc(C#N)c2N)cc1)C1CCCC1 | -5.1

SMILES | cytotoxicity at 10 µM [%]
CN(Cc1ccccn1)CC1CCCN1c1cccnn1 (stereo unspecified) | 2.43
COc1ccc(CC(=O)N2CCCCC2Cn2cccn2)cc1 (stereo unspecified) | -11.3
CCn1cnnc1CNC(=O)N1CCCCCC1 | -7.36
COCc1nc(CN2CCOC(CN(C)c3cccnn3)C2)cs1 (stereo unspecified) | 1.55
CC(=O)Nc1nc(C(=O)NC(C)c2cccnc2)cs1 (stereo unspecified) | -4.21
CC(C)c1noc(C(C)N2CCN(Cc3cccc(C#N)c3)CC2)n1 (stereo unspecified) | -14.3
CC1COCCN1C(=O)c1cccc(OCc2cscn2)c1 (stereo unspecified) | -9.93
Cc1cc(C2CCCN2Cc2cc(=O)n(C)c(=O)n2C)on1 (stereo unspecified) | -4.72
CN1CC(=O)N(c2ccccc2)CC12CCN(C(=O)c1ccnnc1)C2 (stereo unspecified) | 3.39
CN(C)CCOCC1CN(C(=O)c2cccn2C)Cc2ccnn2C1 (stereo unspecified) | 13.5
Cc1cccc(CN2CC[C@@H]3[C@@H]2CCN3C(=O)c2ccno2)n1 | -18.2
Cn1cc(C2CC(=O)NC23CCN(C(=O)Cc2ccccn2)CC3)cn1 (stereo unspecified) | 5.06
CCS(=O)(=O)N1CC[C@H]2C(=O)N(Cc3cccnc3)CCO[C@H]2C1 | -80.4
O=C1CC2(CCN(CC3CC3)C2)CN1c1cccnc1 (stereo unspecified) | -1.18
CN(C)CCN1CCOCC2(CCN(Cc3ccc[nH]3)CC2)C1 | 0.626
CN1C(=O)CC(c2ccccc2)C12CCN(CC1CCOCC1)CC2 (stereo unspecified) | 1.02
CN(Cc1cncnc1)[C@@H]1CN(C(=O)C2CC2)[C@@H]2CCCO[C@H]12 | -112
CC(=O)Nc1ccc(CN2C[C@@H]3CC[C@H]2CN(c2ncccn2)C3)cc1 | -0.0298
